Laboratory results published in ChEMBL document CHEMBL1629555, “Antimalarial activity of phenylthiazolyl-bearing hydroxamate-based histone deacetylase inhibitors” (Antimicrob Agents Chemother, 2008).
pIC50: −log10 of the molar value. ≈ marks a conversion by molar mass, not a printed value. Calls of active or inactive are those of the source. No cut-off for these calls is given here.

Legend:
[1] = tested on: Plasmodium falciparum; assay: Antimalarial activity against drug-resistant Plasmodium falciparum D6 infected in Aotus lemurinus lemurinus monkey; format: functional, organism-based
[2] = tested on: Plasmodium falciparum; assay: Antimalarial activity against drug-resistant Plasmodium falciparum W2; format: functional, organism-based
[3] = tested on: Plasmodium falciparum; assay: Antimalarial activity against drug-resistant Plasmodium falciparum TM91C235; format: functional, organism-based
[4] = tested on: Plasmodium falciparum; assay: Antimalarial activity against drug-resistant Plasmodium falciparum TM90C2A; format: functional, organism-based
[5] = tested on: Mus musculus; assay: AUC in ICR mouse at 50 mg/kg/day, sc assessed as metabolite W308393 level by LC/MS analysis; format: ADME, organism-based, Plasma; design: route subcutaneous; details: in vivo
Procedure, shortened: (§1)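 Male ICR mice, 8 weeks old, got one 50 mg/kg dose either orally or subcutaneously, with three groups of six mice per route. One mouse per group was killed at 15, 30 and 60 min and at 3, 6 and 24 h. Plasma was deproteinized with 2 volumes of acetonitrile and analysed by LC-MS/MS on a C18 column against 0–500 ng/ml standards, with parent and acid metabolite measured in the same sample. Each six-mouse group was treated as one "animal" and fitted to a two-compartment model. AUC was taken by the linear trapezoidal rule extrapolated to infinity, and Cmax and Tmax were read per "animal".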

[6] = tested on: Mus musculus; assay: AUC in ICR mouse at 50 mg/kg/day, po assessed as metabolite W308393 level by LC/MS analysis; format: ADME, organism-based, Plasma; design: route oral; details: in vivo; procedure, shortened: as §1
[7] = molecular target: T1, Histone deacetylase (Plasmodium falciparum 3D7) (UniProt Q7K6A1); assay: Inhibition of Plasmodium falciparum 3D7 histone deacetylase infected in human erythrocytes assessed as alteration of histone H3 acetylation at 1.8 to 1000 nM after 3.5 hrs by SDS-PAGE; format: cell-based
T1 sequence (whole entry): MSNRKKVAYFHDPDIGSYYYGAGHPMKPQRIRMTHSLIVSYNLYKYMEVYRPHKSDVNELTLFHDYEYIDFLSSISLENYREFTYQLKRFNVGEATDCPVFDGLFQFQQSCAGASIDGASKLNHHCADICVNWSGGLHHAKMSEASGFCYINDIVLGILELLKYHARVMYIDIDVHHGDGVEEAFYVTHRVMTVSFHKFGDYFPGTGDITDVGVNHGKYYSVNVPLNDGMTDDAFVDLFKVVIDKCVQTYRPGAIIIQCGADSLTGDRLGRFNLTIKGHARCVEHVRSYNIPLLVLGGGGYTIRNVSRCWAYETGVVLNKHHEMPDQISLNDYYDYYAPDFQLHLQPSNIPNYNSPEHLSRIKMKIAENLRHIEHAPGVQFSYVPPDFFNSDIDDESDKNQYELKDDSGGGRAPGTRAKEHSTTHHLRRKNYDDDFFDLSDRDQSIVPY
Procedure, shortened: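 About 3 × 10^9 late-trophozoite 3D7-infected erythrocytes were incubated with compound or DMSO vehicle for 3.5 h at 37°C, with an untreated sample taken at the start. Histones (about 6 × 10^8 parasites per lane) were run on SDS–15% PAGE, with silver stain as the loading check. Western blots were probed with anti-(tetra)acetyl-H4 and anti-(di)acetyl-H3 antisera (1:2,000) and read by ECL.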

[8] = tested on: Plasmodium falciparum; assay: Antimalarial activity against Plasmodium falciparum at 1 nM after 48 hrs; format: functional, organism-based
Procedure, shortened: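 P. falciparum-infected erythrocytes were exposed to 1 nM for 3.5 h, then washed and returned to culture. Growth was scored 48 h later relative to matched untreated controls.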

[9] = Cytotoxicity against african green monkey Vero cells by MTT assay; format: cell-based; details: chlorocebus sabaeus, read-out: LC50 (the source's name)
[10] = Cytotoxicity against mouse RAW264.7 cells by MTT assay; format: cell-based; details: read-out: LD50 (the source's name)
Procedure, shortened: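 LC50 in RAW macrophages was determined by MTT assay, given as the mean of 2–4 experiments with range. Selectivity index = RAW LC50 / lowest P. falciparum IC50.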

[11] = tested on: Plasmodium falciparum; assay: Antimalarial activity against Plasmodium falciparum infected in mouse RAW264.7 cells; format: functional, organism-based
[12] = Selectivity index, ratio of LC50 for mouse RAW264.7 cells to IC50 for Plasmodium falciparum; details: RAW264.7 cells
[13] = tested on: Plasmodium falciparum; assay: Antimalarial activity against Plasmodium falciparum infected mouse assessed as reduction in parasitemia at 50 mg/kg, ip; format: functional, organism-based; design: dose 50 mg/kg
[14] = tested on: Plasmodium falciparum; assay: Antimicrobial activity against Plasmodium falciparum; format: functional
Procedure, shortened: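 Labeled-hypoxanthine growth inhibition assay against strains W2, D6, TM91C235 and TM90C2A, reporting IC50. Values are single determinations, or the mean of duplicates for some compounds against D6, W2 and C235. Mefloquine and chloroquine served as assay-validity controls.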

[15] = molecular target: T1, Histone deacetylase (Plasmodium falciparum 3D7); assay: Inhibition of Plasmodium falciparum 3D7 histone deacetylase infected in human erythrocytes assessed as alteration of histone H3 acetylation at 100 nM after 3.5 hrs by SDS-PAGE; format: cell-based
Procedure, shortened: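 About 3 × 10^9 erythrocytes infected with late-trophozoite P. falciparum 3D7 were exposed to compound or to DMSO vehicle for 3.5 h at 37°C, and an untreated sample was taken at the start. Histones were extracted, about 6 × 10^8 parasites were loaded per lane on SDS–15% PAGE, and loading was checked by silver stain. Western blots were probed with anti-tetraacetyl-H4 and anti-diacetyl-H3 antisera and detected by ECL.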

| SMILES | pIC50 [1] | pIC50 [2] | pIC50 [3] | pIC50 [4] | other results |
| --- | --- | --- | --- | --- | --- |
| COc1cccc(-c2csc(NC(=O)CCCCCCC(=O)NO)n2)c1 | 7.83 | 7.95 | 8.21 | 7.99 | – |
| Nc1cc(-c2csc(NC(=O)CCCCCCC(=O)NO)n2)ccc1F | 8.29 | 8.30 | 8.62 | 8.42 | – |
| Nc1cccc(-c2csc(NC(=O)CCCCCCC(=O)O)n2)c1 | < 5.85 | < 5.85 | < 5.85 | 5.85 | AUC [5]: 400 ng·h/mL; AUC [6]: 478 ng·h/mL |
| C[C@@H]1CC[C@H]2[C@@H](C)C(=O)O[C@@H]3O[C@@]4(C)CC[C@@H]1[C@]32OO4 | – | – | – | – | inhibition [7]: inactive; Activity [8]: Active |
| Nc1cccc(-c2csc(NC(=O)CCCCCC(=O)NO)n2)c1 | 7.90 | 7.80 | 7.03 | 7.46 | – |
| Cc1cccc(-c2csc(NC(=O)CCCCCCC(=O)NO)n2)c1 | 8.41 | 8.12 | 8.44 | 8.22 | – |
| CN(CCO)c1ccc(-c2csc(NC(=O)CCCCCCC(=O)NO)n2)cc1N | 9.10 | 9.00 | 9.00 | 9.05 | CC50 [9]: 950 nM; CC50 [10]: 540 nM; pIC50 [11]: 9.09; selectivity ratio [12]: 670 |
| Nc1cccc(-c2csc(C(=O)NCCCCCCC(=O)NO)n2)c1 | 7.37 | 7.40 | 6.77 | 7.22 | – |
| Nc1cccc(-c2csc(NC(=O)CCCCc3cc(C(=O)NO)no3)n2)c1 | 7.23 | 7.14 | 6.83 | 7.10 | – |
| O=C(CCCCCCC(=O)Nc1nc(-c2cccc(F)c2)cs1)NO | 7.93 | 7.85 | 7.80 | 8.11 | – |
| O=C(CCCCCCC(=O)Nc1nc(-c2ccsc2)cs1)NO | 8.12 | 7.77 | 8.19 | 8.13 | – |
| COc1ccc(-c2csc(NC(=O)CCCCCCC(=O)NO)n2)cc1N | 9.05 | 8.92 | 9.00 | 9.00 | CC50 [9]: 950 nM; CC50 [10]: 3200 nM; pIC50 [11]: 9.05; selectivity ratio [12]: 3560 |
| Nc1cccc(-c2cc(C(=O)NCCCCCCC(=O)NO)no2)c1 | 7.48 | 7.16 | 7.37 | 7.55 | – |
| CCC(=O)CCCCC[C@@H]1NC(=O)[C@H]2CCCCN2C(=O)[C@H]([C@@H](C)CC)NC(=O)[C@H](Cc2cn(OC)c3ccccc23)NC1=O [APICIDIN] | – | – | – | – | Activity [13]: Active; MIC [14]: 0.125 µg/mL (≈ 0.2 µM) |
| Cc1sc(NC(=O)CCCCCCC(=O)NO)nc1-c1cccc(N)c1 | 8.10 | 8.14 | 8.21 | 8.40 | – |
| Nc1ccc(-c2csc(NC(=O)CCCCCCC(=O)NO)n2)cc1 | 8.01 | 8.03 | 7.71 | 8.00 | – |
| O=C(CCCCCCC(=O)Nc1nc(-c2ccccc2)cs1)NO | 7.93 | 7.87 | 7.78 | 8.06 | – |
| [N-]=[N+]=Nc1cccc(-c2csc(NC(=O)CCCCCCC(=O)NO)n2)c1 | 8.01 | 7.75 | 7.71 | 8.06 | – |
| Nc1ccccc1-c1csc(NC(=O)CCCCCCC(=O)NO)n1 | 7.47 | 7.41 | 7.38 | 7.52 | – |
| Nc1cc(-c2csc(NC(=O)CCCCCCC(=O)NO)n2)ccc1Cl | 8.77 | 8.77 | 8.85 | 8.80 | – |
| O=C(CCCCCCC(=O)Nc1nc(-c2cccc(O)c2)cs1)NO | 8.57 | 8.57 | 8.77 | 8.80 | – |
| CN(C)c1cccc(-c2csc(NC(=O)CCCCCCC(=O)NO)n2)c1 | 7.52 | 7.45 | 7.22 | 7.73 | – |
| O=C(CCCCCCC(=O)Nc1ccccc1)NO [VORINOSTAT] | – | – | – | – | CC50 [9]: 950 nM; CC50 [10]: 2200 nM |
| O=C(CCCCCCC(=O)Nc1nc(-c2ccc3ccccc3c2)cs1)NO | 8.48 | 8.19 | 8.51 | 8.23 | – |
| CC(/C=C/C(=O)NO)=C\[C@@H](C)C(=O)c1ccc(N(C)C)cc1 | – | – | – | – | inhibition [15]: Active |
